Bioassay records deposited in PubChem BioAssay by several laboratories.
NR2E3 ag-1 – human photoreceptor-specific nuclear receptor agonism; Q9Y5X4; CHO-S Gal4-NCOR/VP16-NR2E3 two-hybrid, luciferase; inhibition of corepressor binding, % at 3.98 µM; hit rate 0.35% among 360,000; AID 602229;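 active means inhibition above the mean of all tested compounds plus 3 SD, cut at about 70% in these data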;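 further: 0% = DMSO with NR2E3 transfected cells and 100% = cells lacking NR2E3 construct; higher means lower luciferase signal from less NR2E3 corepressor binding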
Target sequence (Q9Y5X4 whole entry, looked up, the tested form may be a part): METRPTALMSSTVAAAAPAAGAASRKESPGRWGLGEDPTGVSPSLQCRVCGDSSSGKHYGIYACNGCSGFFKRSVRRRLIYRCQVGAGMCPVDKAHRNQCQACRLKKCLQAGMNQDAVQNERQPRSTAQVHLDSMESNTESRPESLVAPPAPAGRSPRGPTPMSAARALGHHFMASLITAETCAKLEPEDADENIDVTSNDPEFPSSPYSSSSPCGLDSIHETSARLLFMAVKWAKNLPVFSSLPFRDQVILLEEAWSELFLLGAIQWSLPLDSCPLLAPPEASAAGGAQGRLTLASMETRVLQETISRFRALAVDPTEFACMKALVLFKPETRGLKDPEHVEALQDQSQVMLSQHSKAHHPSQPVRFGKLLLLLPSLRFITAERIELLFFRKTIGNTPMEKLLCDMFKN
PG9 binder – PG9 antibody binding by small molecule | TR-FRET gp120-PG9 antibody binding | inhibition, % at 6.7 µM | hit rate 0.43% among 360,000; in the data active means inhibition above about 8.5%
NR2E3 ag-2 – NR2E3 (human) agonism; GST-NR2E3/biotin-RetCOR TR-FRET, 1536-well; Q9Y5X4; inhibition of corepressor binding, % at 4.78 µM; hit rate 0.12% among 320,000;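 active means percent inhibition above the cutoff of mean plus 3 SD of all tested compounds, set per screening campaign, cut at about 20% in these data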;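 further: 0% = DMSO wells and 100% = biotin wells as full block of FRET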
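Material: NR2E3–RetCOR corepressor complex / Amount: 1.35 nM GST-NR2E3 / Medium: Tris pH 7.5 / Compound: single nominal compound dose of 4.8 µM / Incubation: 5 h at 4 °C / Technique: TR-FRET, Eu(K)-anti-GST donor, streptavidin-D2 acceptor, ex 340, em 617/671 nm / Read-out basis: percent loss of FRET ratio relative to control wells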
Rev-erbA mod – modulators of human Rev-erb alpha DNA binding; P20393; Rev-erbα–FITC-DNA binding, fluorescence polarization, 90 min; activity, % at 10 µM; hit rate 0.79% among 370,000; AID 1259318;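 active means activity above about 14%, limit read from the data; passing the limit was not always enough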;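 further: 0% = DMSO wells with 35 nM protein and 100% = DMSO wells with 750 nM protein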
Rev-erbA confirm – confirmation of modulators of human Rev-erb alpha DNA binding | shares compounds with Rev-erbA mod | Rev-erb alpha FITC-DNA binding, fluorescence polarization, 90 min | activation, % at 25 µM | hit rate 61% among 3,000 | AID 1259319;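 active means activation at or above a set limit, or at least 3 SD above the negative control mean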;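 further: 0% = 35 nM protein with DMSO and 100% = 750 nM protein high control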
RORg counter – affects RORgamma DNA binding in a Rev-erb alpha counter-screen; purified RORgamma protein-FITC-DNA binding, fluorescence polarization; hit rate 8% among 910; shares compounds with Rev-erbA mod; AID 1259320; IC50, µM;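 active means Compounds whose fitted half-maximal concentration for disrupting protein-DNA binding is below 10 micromolar; the record names Rev-erb in its text, so the target is in doubt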
Active calls of the source: *; i = inactive; · = not tested or not shown; ! = not active in a repeat. In the library only some 1.5% were active in any assay of this set; here they are far more common.

SMILES | NR2E3 ag-1 | PG9 binder | NR2E3 ag-2 | Rev-erbA mod | Rev-erbA confirm | others
COc1ccc(-c2cc3ncc(C(C)=O)c(C)n3n2)cc1 | -10 | 0 | -1 | 36* | 13
NC(=O)C1(N2CCCCC2)CCN(C(=S)Nc2ccc(F)c(Cl)c2)CC1 | -4 | -2 | 0 | 13* | -6
Cc1ccc(NC(=O)Cc2ccc(-c3ccccc3)cc2)nc1 | 66 | -2 | 0 | 2 | ·
Cc1ccccc1Cn1cc(CN2[C@H](CC(C)C)COc3cc(Br)ccc3S2(=O)=O)nn1 | · | · | · | 5 | ·
CCOC(=O)[C@]12CCCCC/C=C\1N(CCc1ccc(Cl)cc1)C(=O)[C@H]2CC(=O)NCC12CC3CC(CC(C3)C1)C2 | · | · | · | 0 | ·
Cc1[nH]nc2nc(SCC(=O)NCCC3=CCCCC3)n(-c3ccc(Br)cc3)c(=N)c12 | -7 | 1 | 4 | 29* | 30* | RORg counter=>40
CCOC(=O)N1CCN(C(=O)C[C@H]2C[C@@]3(C(=O)OCC)CCCC4=C3N(CCC4)C2=O)CC1 | · | · | · | -6 | ·
COc1ccc(N=C(N)NC(=O)OCc2ccccc2)cc1 | · | · | · | 2 | ·
COc1ccc(-c2c(C#Cc3ccsc3)c3cc(-c4ccc5c(c4)OCCO5)ccc3n2C)cc1 | 1 | 2 | · | 54* | 77* | RORg counter=3.4*
Clc1ccccc1Sc1cnc2ccccc2n1 | 0 | 5 | 12 | 11 | ·
O=C(CSc1nnc(CNc2ccc(F)cc2)n1CC1CCCO1)Nc1ccccc1 (stereo not given) | 4 | 0 | 3 | -2 | ·
Cc1nc(SCC(=O)NCc2ccccc2)c2oc3ccccc3c2n1 | 12 | 4 | 2 | 44* | 189* | RORg counter=>40
COc1ccc(Cl)cc1-c1nc(-c2ccncc2)no1 | -25 | 3 | 2 | 30* | 9
C=CCCCCCCCCC(=O)N1CCN(c2cc3c(cc2F)c(=O)c(C(=O)O)cn3CC)CC1 | -38 | -2 | 1 | 3 | ·
CC(=O)c1ccc(N2CCN(c3ccc(C(F)(F)F)cn3)CC2)cc1 | -8 | 1 | 5 | 37* | 29*
O=C(Nc1cc(S(=O)(=O)N2CCOCC2)ccc1N1CCCCC1)c1cc(-c2ccccn2)nc2ccccc12 | 17 | -1 | 0 | 25* | 2
CCN(c1ccccc1C)S(=O)(=O)c1cc2c3c(c1)CCC(=O)N3CCC2 | -19 | -2 | 2 | 28* | 41* | RORg counter=>40
CN(C)S(=O)(=O)c1cccc(C(=O)N/N=C\c2ccccc2)c1 | · | · | · | -2 | ·
COC(=O)c1ccc(NC(=O)c2cn(-c3ccccc3)nc2-c2ccncc2)cc1 | -2 | 8 | 2 | 289* | 254* | RORg counter=>40
COc1ccc(-n2nc3c(N4CCC(C(=O)NCc5cccc(C)c5)CC4)nnc(C)c3c2C)cc1 | 0 | -4 | -70 | 5 | ·
Fc1cccc2sc(Nc3nc4cc5c(cc4s3)OCCO5)nc12 | -57 | -2 | 3 | 34* | 35* | RORg counter=>40
OC(c1ccccc1)(c1ccccc1)C1CCN(CCCOc2ccc(Cl)cc2)CC1 | · | · | · | -8 | ·
COC(=O)[C@]1(Cc2ccccc2)N[C@H](c2ccc(-c3cccc(Cl)c3)c(OC)c2)[C@@H]2C(=O)N(C)C(=O)[C@@H]21 | 7 | -4 | · | 25* | 17*
N#C/C(=N\Nc1ccc([N+](=O)[O-])cc1)C(N)=S | 2 | -6 | -1 | 35* | 29*
CCN1CCCCC(NC(=O)c2ccccc2)C1=O (stereo not given) | · | · | · | 5 | ·
SMILES | NR2E3 ag-1 | PG9 binder | NR2E3 ag-2 | Rev-erbA mod | Rev-erbA confirm | others
CCOC(=O)c1c(C)[nH]c(C(=O)OCC(=O)Nc2ccc(Cl)cn2)c1C | 23 | 3 | 0 | 0 | ·
CC(C)(C)c1ccc(C(=O)Nc2cc(Cl)c(Cl)cc2C(=O)O)cc1 | · | · | · | -1 | ·
Cc1onc(-c2ccccc2Cl)c1C(=O)Nc1nnc(-c2ccc(F)cc2)s1 | 9 | -1 | 5 | 2 | ·
Cc1ccc(C)c2c1cc(C)c1nnc(SCC(=O)N3CCCc4ccccc43)n12 | -1 | 0 | 4 | -2 | ·
O=S(Cc1cc(Sc2ccccc2)nc(-c2ccccc2)n1)c1ccccc1 (stereo not given) | -49 | -2 | 6 | 25* | 16
CCOc1ccc2nc(SCC#N)c(C#N)cc2c1 | -27 | -6 | 1 | 39* | 24*
COCCCNC(=O)CNC(=O)c1nn(-c2ccc(OC)cc2OC)c(=O)c2ccccc12 | 1 | -1 | 1 | 2 | ·
CCOC(=O)c1ccccc1NC(=O)Cn1cnc2c(cnn2-c2ccc(OC)cc2)c1=O | · | -1 | 4 | 22* | 9
